Results: ChEMBL document CHEMBL2384986, “Re-evolution of the 2-phenylquinolines: ligand-based design, synthesis, and biological evaluation of a potent new class of Staphylococcus aureus NorA efflux pump inhibitors to combat antimicrobial resistance” (J Med Chem, 2013)
Activity calls are given as the source filed them. The calls are words filed in the database; no cut-off is given here.

Assays:
[1] = target: Quinolone resistance protein NorA (Staphylococcus aureus, UniProt P0A0J7); test: Inhibition of NorA in Staphylococcus aureus 1199B harboring grlA A116E mutant assessed as inhibition of ethidium bromide efflux measured for 5 mins by fluorometric analysis
Outline: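 Fluorometric EtBr efflux assay in SA-1199B (norA overexpressing, GrlA A116E) over a 5 min time course, compared with no-inhibitor control. Increasing inhibitor concentrations were tested, and IC50 was read by inspection of the dose-response plots. Usually run in duplicate.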

[2] = tested on: Staphylococcus aureus; test: Antibacterial activity against Staphylococcus aureus 1199B overexpressing NorA and grlA A116E mutant assessed as growth inhibition by microdilution method; assay type: functional
Outline: (§1)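 Broth microdilution MIC per CLSI guidelines for intrinsic antistaphylococcal activity; highest concentration tested 100 μg/mL. SA-1199 is the norA wild-type parent, SA-1199B overexpresses norA and carries GrlA A116E, and SA-K2378 overexpresses norA from multicopy plasmid pCU1 in the norA-deleted SA-K1902 background.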

[3] = target: T1, Quinolone resistance protein NorA (Staphylococcus aureus) (UniProt P0A0J7); test: Inhibition of NorA in Staphylococcus aureus 1199B harboring grlA A116E mutant assessed as inhibition of ethidium bromide efflux at 50 uM measured for 5 mins by fluorometric analysis relative to control
T1 sequence (whole entry): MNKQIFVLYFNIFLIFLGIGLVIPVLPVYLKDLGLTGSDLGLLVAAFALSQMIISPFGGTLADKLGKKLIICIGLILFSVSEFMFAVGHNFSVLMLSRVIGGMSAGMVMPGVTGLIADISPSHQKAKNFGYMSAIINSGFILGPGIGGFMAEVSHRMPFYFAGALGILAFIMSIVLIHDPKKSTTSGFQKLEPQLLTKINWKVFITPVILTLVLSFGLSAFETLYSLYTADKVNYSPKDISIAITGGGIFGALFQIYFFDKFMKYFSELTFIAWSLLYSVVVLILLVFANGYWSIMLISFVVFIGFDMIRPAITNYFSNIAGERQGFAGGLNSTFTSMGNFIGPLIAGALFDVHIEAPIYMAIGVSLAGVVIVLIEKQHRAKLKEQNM
Outline: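 EtBr loss from SA-1199B (norA overexpressing, GrlA A116E) measured fluorometrically with inhibitor at 50 μM, compared with no-inhibitor control. Read-out is mean total efflux over a 5 min time course, expressed as percent reduction in efflux. Usually run in duplicate.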

[4] = target: T1, Quinolone resistance protein NorA (Staphylococcus aureus); test: Inhibition of NorA in Staphylococcus aureus K2378 assessed as reduction of ciprofloxacin MIC at 0.78 ug/mL relative to control
Outline: (§2)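 Ciprofloxacin MIC determined by CLSI broth microdilution, alone and combined with scalar dilutions of freshly prepared test compound; checkerboard combination format. Strains: ATCC 25923 (wild type), SA-1199 (norA wt), SA-1199B (norA overexpressing, GrlA A116E), SA-K2378 (norA on multicopy pCU1) and SA-K1902 (norA-deleted).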

[5] = target: T1, Quinolone resistance protein NorA (Staphylococcus aureus); test: Inhibition of wild type NorA in Staphylococcus aureus 1199 assessed as reduction of ciprofloxacin MIC at 0.78 to 100 ug/mL; outline: as §2
[6] = tested on: Staphylococcus aureus; test: Reduction of ethidium bromide MIC in mepA-deficient Staphylococcus aureus K2885 at 0.78 to 100 ug/mL; assay type: functional, organism-based
Outline: (§3)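 The strains are norA-deleted S. aureus carrying pALC2073-mepA (K2886) or the empty pALC2073 vector (K2885). Cloned genes are under a xyl/tetO promoter, induced by 0.05 μg/mL tetracycline, which was present in all experiments with these strains. EtBr MICs were determined by CLSI microdilution, with and without test compound.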

[7] = target: T1, Quinolone resistance protein NorA (Staphylococcus aureus); test: Inhibition of NorA in Staphylococcus aureus K2378 assessed as reduction of ciprofloxacin MIC at 0.78 to 100 ug/mL relative to control; outline: as §2
[8] = tested on: Staphylococcus aureus; test: Reduction of ciprofloxacin MIC in norA-deficient Staphylococcus aureus K1902 at 0.78 to 100 ug/mL; assay type: functional, organism-based; outline: as §2
[9] = tested on: Staphylococcus aureus; test: Antibacterial activity against wild type Staphylococcus aureus ATCC 25923 assessed as growth inhibition by microdilution method; assay type: functional
Outline: (§4)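 Broth microdilution MIC determination following CLSI guidelines. Strains: wild-type ATCC 25923 and SA-K1902 (norA−). Intrinsic activity was tested up to a top concentration of 100 μg/mL.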

[10] = tested on: Staphylococcus aureus; test: Antibacterial activity against Staphylococcus aureus 1199 harboring wild type norA assessed as growth inhibition by microdilution method
[11] = target: T1, Quinolone resistance protein NorA (Staphylococcus aureus); test: Inhibition of NorA in Staphylococcus aureus ATCC 25923 assessed as reduction of ciprofloxacin MIC at 0.78 to 100 ug/mL; outline: as §2
[12] = tested on: Staphylococcus aureus; test: Inhibition of MepA in Staphylococcus aureus K2886 assessed as reduction of ethidium bromide MIC at 0.78 ug/mL relative to control
Outline: (§5)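 Ethidium bromide MIC by CLSI microdilution, alone and combined with test compound. Strain SA-K2886 is norA-deleted and carries pALC2073-mepA, with mepA under a xyl/tetO promoter; 0.05 μg/mL tetracycline was included throughout to induce expression.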

[13] = tested on: Staphylococcus aureus; test: Antibacterial activity against norA-deficient Staphylococcus aureus K1902 assessed as growth inhibition by microdilution method; assay type: functional; outline: as §4
[14] = tested on: Staphylococcus aureus; test: Antibacterial activity against Staphylococcus aureus K2378 overexpressing norA assessed as growth inhibition by microdilution method; assay type: functional; outline: as §1
[15] = target: T1, Quinolone resistance protein NorA (Staphylococcus aureus); test: Inhibition of NorA in Staphylococcus aureus 1199B harboring grlA A116E mutant assessed as reduction of ciprofloxacin MIC at 3.13 ug/mL relative to control; outline: as §2
[16] = tested on: Staphylococcus aureus; test: Inhibition of MepA in Staphylococcus aureus K2886 assessed as reduction of ethidium bromide MIC at 0.78 to 100 ug/mL; outline: as §3
[17] = tested on: Staphylococcus aureus; test: Inhibition of MepA in Staphylococcus aureus K2886 assessed as reduction of ethidium bromide MIC at 1.56 ug/mL relative to control; outline: as §5

Row | SMILES | IC50 [1] [µM] | MIC [2] [µM] | inhibition [3] [%] | inhibition [5] | fold change (FC) [7] | Activity [8] | MIC [9] [µg/mL] | MIC [10] [µg/mL] | inhibition [11] | MIC [13] [µg/mL] | MIC [14] [µg/mL] | further results
1 | CCCOc1ccc(-c2cc(OC3CN4CCC3CC4)c3ccccc3n2)cc1 (stereo not drawn) | 14.8 | > 200 | 91.3 | – | – | – | – | – | – | – | – | –
2 | CCCCN(CCCC)CCOc1cc(-c2ccc(OCCC)cc2)nc2ccccc12 | 9.2 | > 200 | 88.6 | – | – | – | – | – | – | – | – | –
3 | CCCOc1ccc(-c2cc(OCCN3CCCC3)c3ccccc3n2)cc1 | 9.3 | > 200 | 94.2 | – | – | – | – | – | – | – | – | –
4 | CCCOc1ccc(-c2cc(OCCN3CCc4ccccc4C3)c3ccccc3n2)cc1 | – | – | 67.9 | – | – | – | – | – | – | – | – | –
5 | CCCOc1ccc(-c2cc(OCCN3CCCCCC3)c3ccccc3n2)cc1 | 6.4 | > 200 | 86 | inactive | 16 | inactive | > 100 | > 100 | inactive | 50 | 50 | fold change (FC) [4]: 16; Activity [6]: inactive; fold change (FC) [12]: 16; fold change (FC) [15]: 16; inhibition [16]: Active
6 | CCCOc1ccc(-c2cc(OCCN3CCNCC3)c3ccccc3n2)cc1 | 8.3 | > 200 | 93.4 | inactive | 4 | inactive | > 100 | > 100 | inactive | 25 | 50 | fold change (FC) [17]: 16; Activity [6]: inactive; fold change (FC) [15]: 16; inhibition [16]: Active
7 | CCCOc1ccc(-c2cc(OCCN3CCSCC3)c3ccccc3n2)cc1 | – | – | 57.7 | – | – | – | – | – | – | – | – | –
8 | CCCOc1ccc(-c2cc(OC3CCCN(C)C3)c3ccccc3n2)cc1 (stereo not drawn) | 8 | > 200 | 88.2 | inactive | 4 | inactive | – | > 100 | inactive | – | – | –
9 | CCCOc1ccc(-c2cc(OCCn3cccc3)c3ccccc3n2)cc1 | – | – | 4.1 | – | – | – | – | – | – | – | – | –
10 | CCCOc1ccc(-c2cc(OCCN(CC)CC)c3ccccc3n2)cc1 | 8.9 | > 200 | – | inactive | 4 | inactive | 100 | > 100 | inactive | 50 | 50 | –
11 | CCCOc1ccc(-c2cc(OCCCN(C)C)c3ccccc3n2)cc1.Cl | 3.9 | > 200 | 90.6 | inactive | 4 | inactive | > 100 | > 100 | inactive | 25 | 25 | Activity [6]: inactive; inhibition [16]: Active
12 | O=C(O)c1cn(C2CC2)c2cc(N3CCNCC3)c(F)cc2c1=O [CIPROFLOXACIN] | – | – | – | – | – | – | 0.31 | 0.63 | – | 0.63 | 2.5 | –
13 | CCCOc1ccc(-c2cc(OCCN(Cc3ccccc3)Cc3ccccc3)c3ccccc3n2)cc1 | – | – | 0 | – | – | – | – | – | – | – | – | –
14 | CCCOc1ccc(-c2cc(OCC(C)N(C)C)c3ccccc3n2)cc1.Cl (stereo not drawn) | 7.5 | > 200 | 90.4 | inactive | 4 | inactive | – | > 100 | inactive | – | – | –
15 | CCCOc1ccc(-c2cc(OCCN3C(=O)c4ccccc4C3=O)c3ccccc3n2)cc1 | – | – | 8.3 | – | – | – | – | – | – | – | – | –
